BindingDB's records for doi:10.1016/j.bmc.2016.04.060 (Chugai Pharmaceutical, 2016)

Biological target: Phosphatidylinositol 3-kinase regulatory subunit alpha/4,5-bisphosphate 3-kinase catalytic subunit alpha isoform (Homo sapiens, UniProt P27986+P42336)
Test: Inhibition of human PI3K p110alpha/p85alpha expressed in baculovirus preincubated for 20 mins followed by addition of phosphorylate phosphatidylinositol-4,5-bisphosphate as substrate and ATP measured after 15 mins by AlphaScreen competition assay
In short: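 Purified baculovirus-expressed human p110/p85α preincubated with compound 20 min at room temperature. Then 4 µM PI(4,5)P2 and 10 µM ATP (5 mM Hepes pH 7.5, 2.5 mM MgCl2) added for 15 min at 37 °C. PIP3 product detected by AlphaScreen competition using GST-GRP1, biotin-PIP3 and anti-GST acceptor/streptavidin donor beads, 1 h at room temperature.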

Chain of Phosphatidylinositol 3-kinase regulatory subunit alpha/4,5-bisphosphate 3-kinase catalytic subunit alpha isoform (P27986 whole entry, canonical isoform): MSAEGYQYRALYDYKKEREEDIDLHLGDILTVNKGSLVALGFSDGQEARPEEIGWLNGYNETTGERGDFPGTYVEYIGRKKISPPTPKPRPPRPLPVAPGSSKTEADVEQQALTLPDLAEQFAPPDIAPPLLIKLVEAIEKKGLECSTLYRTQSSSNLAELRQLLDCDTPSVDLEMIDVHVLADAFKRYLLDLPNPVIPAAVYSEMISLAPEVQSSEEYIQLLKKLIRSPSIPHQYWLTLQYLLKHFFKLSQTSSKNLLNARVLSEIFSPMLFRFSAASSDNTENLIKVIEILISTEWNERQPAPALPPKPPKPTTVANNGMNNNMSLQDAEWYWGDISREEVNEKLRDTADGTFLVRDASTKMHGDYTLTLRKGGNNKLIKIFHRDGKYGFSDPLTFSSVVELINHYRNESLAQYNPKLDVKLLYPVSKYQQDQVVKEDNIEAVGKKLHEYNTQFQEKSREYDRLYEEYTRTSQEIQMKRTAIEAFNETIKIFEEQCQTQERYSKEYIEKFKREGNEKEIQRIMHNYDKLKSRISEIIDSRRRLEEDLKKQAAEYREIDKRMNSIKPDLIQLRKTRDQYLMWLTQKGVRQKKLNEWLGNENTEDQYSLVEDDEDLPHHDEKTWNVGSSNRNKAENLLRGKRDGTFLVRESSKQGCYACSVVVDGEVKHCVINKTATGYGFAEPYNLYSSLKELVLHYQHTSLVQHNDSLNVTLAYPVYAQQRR
Chain of Phosphatidylinositol 3-kinase regulatory subunit alpha/4,5-bisphosphate 3-kinase catalytic subunit alpha isoform (P42336 whole entry, canonical isoform): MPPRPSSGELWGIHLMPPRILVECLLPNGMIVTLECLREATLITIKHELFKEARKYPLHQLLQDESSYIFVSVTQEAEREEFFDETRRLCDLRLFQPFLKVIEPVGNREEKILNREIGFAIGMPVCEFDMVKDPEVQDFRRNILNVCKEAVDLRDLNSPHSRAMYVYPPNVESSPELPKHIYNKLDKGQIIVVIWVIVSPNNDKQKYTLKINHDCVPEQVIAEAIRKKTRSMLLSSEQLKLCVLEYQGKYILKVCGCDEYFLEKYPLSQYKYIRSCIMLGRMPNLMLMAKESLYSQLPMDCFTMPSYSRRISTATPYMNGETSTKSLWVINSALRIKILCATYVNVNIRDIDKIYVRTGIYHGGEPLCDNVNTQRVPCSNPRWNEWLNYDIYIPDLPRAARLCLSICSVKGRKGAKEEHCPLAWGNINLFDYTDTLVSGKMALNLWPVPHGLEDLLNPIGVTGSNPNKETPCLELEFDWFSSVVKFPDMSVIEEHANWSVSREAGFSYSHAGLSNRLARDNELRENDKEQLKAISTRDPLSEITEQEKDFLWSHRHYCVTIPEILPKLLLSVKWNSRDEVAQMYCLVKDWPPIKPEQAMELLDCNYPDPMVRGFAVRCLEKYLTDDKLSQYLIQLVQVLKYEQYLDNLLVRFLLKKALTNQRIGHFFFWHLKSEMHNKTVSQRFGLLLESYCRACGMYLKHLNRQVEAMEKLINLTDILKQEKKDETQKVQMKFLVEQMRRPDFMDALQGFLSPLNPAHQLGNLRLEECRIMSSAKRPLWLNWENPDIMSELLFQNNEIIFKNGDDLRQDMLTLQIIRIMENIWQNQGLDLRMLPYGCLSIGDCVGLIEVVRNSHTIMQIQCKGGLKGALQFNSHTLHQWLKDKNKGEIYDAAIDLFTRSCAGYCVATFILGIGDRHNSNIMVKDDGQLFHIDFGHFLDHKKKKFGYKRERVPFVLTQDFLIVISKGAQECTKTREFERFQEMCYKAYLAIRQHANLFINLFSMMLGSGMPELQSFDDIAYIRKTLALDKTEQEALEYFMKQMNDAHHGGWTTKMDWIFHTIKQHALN

SMILES: CCN1CCN(c2ccc(NC(=O)N3CCc4c(-c5cnc(N)nc5)nc(N5CCOCC5)nc43)c(C)c2)CC1
- IC50: 0.01 µM

SMILES: CCN1CCN(c2cc(F)c(NC(=O)N3CCc4c(-c5cnc(N)nc5)nc(N5CCOCC5)nc43)c(F)c2)CC1
- IC50: 0.022 µM
